ChEMBL document CHEMBL1143703, “Linear TMC-95-based proteasome inhibitors” (J Med Chem, 2007)
pKi: −log10 of the molar value. Residues, ends and D or L forms follow the SMILES beside them. *: point of attachment. Cbz = O=C(OCc1ccccc1)*; Boc = CC(C)(C)OC(=O)*; NHBn = c1ccc(CN*)cc1; NHPh = c1ccc(N*)cc1; Bn = c1ccc(C*)cc1

Key:
[1] = Inhibition of post acid activity of rabbit reticulocyte 20S proteasome; set-up: species or system Oryctolagus cuniculus
[2] = Inhibition of trypsin-like activity of rabbit reticulocyte 20S proteasome; set-up: species or system Oryctolagus cuniculus
In short: (§1)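 Trypsin-like site: proteasome exposed to 0.1-100 µM compound, fluorogenic substrate hydrolysis read 1 h at 37 °C in pH 7.5 20 mM Tris, 1 mM DTT, 10% glycerol without SDS; 3% DMSO final. Initial rates relative to untreated control: >100% expressed as activation factor, <100% as inhibition; Ki via Vi/V0 = 1/(1+[I]/Ki(app)) or IC50 = Ki(1+[S]/Km).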

[3] = species on record: Oryctolagus cuniculus; assay: Inhibition of post acid activity of rabbit reticulocyte 20S proteasome at 100 uM
[4] = Inhibition of chymotrypsin-like activity of rabbit reticulocyte 20S proteasome; set-up: species or system Oryctolagus cuniculus
[5] = species on record: Oryctolagus cuniculus; assay: Inhibition of trypsin-like activity of rabbit reticulocyte 20S proteasome at 100 uM; in short: as §1
[6] = species on record: Oryctolagus cuniculus; assay: Inhibition of chymotrypsin-like activity of rabbit reticulocyte 20S proteasome at 100 uM
[7] = species on record: Oryctolagus cuniculus; assay: Activation of trypsin-like activity of rabbit reticulocyte 20S proteasome relative to control; in short: as §1

SMILES	pKi [1]	pKi [2]	inhibition [3] [%]	pKi [4]	inhibition [5] [%]	inhibition [6] [%]	Fold change [7]
NCCCC[C@H](NC(=O)[C@@H](N)Cc1ccc(OCc2ccccc2)cc1)C(=O)N[C@@H](Cc1c[nH]c2ccccc12)C(=O)NCc1ccccc1 (H-Tyr(Bn)-Lys-Trp-NHBn)	< 4.00	6.49	< 20	5.97	–	–	–
COC(=O)[C@H](Cc1c[nH]c2c(Br)cccc12)NC(=O)[C@H](CC(N)=O)NC(=O)[C@H](Cc1ccc(OCc2ccccc2)c(I)c1)NC(=O)OC(C)(C)C	4.26	< 4.00	–	4.85	< 20	–	–
CC(C)(C)OC(=O)N[C@@H](Cc1ccc(O)cc1)C(=O)N[C@@H](CCCNC(=N)N)C(=O)N[C@@H](Cc1c[nH]c2ccccc12)C(=O)NCc1ccccc1 (Boc-Tyr-Arg-Trp-NHBn)	6.22	5.41	–	5.92	–	–	–
CC(C)(C)OC(=O)N[C@@H](Cc1ccc(OCc2ccccc2)cc1)C(=O)NCC(=O)N[C@@H](Cc1c[nH]c2ccccc12)C(=O)O (Boc-Tyr(Bn)-Gly-Trp-OH)	< 4.00	–	< 20	< 4.00	–	< 20	1.8
CCOC(=O)[C@H](Cc1c[nH]c2c(Br)cccc12)NC(=O)[C@H](CC(C)C)NC(=O)[C@H](Cc1ccc(OCc2ccccc2)c(I)c1)NC(=O)OC(C)(C)C	< 4.00	< 4.00	< 20	< 4.00	< 20	< 20	–
C[C@H](NC(=O)[C@@H](N)Cc1ccc(OCc2ccccc2)cc1)C(=O)N[C@@H](Cc1c[nH]c2ccccc12)C(=O)NCc1ccccc1 (H-Tyr(Bn)-Ala-Trp-NHBn)	< 4.00	< 4.00	–	6.32	–	–	–
CC(C)C[C@@H](C=O)NC(=O)[C@H](CC(C)C)NC(=O)[C@H](CC(C)C)NC(=O)OCc1ccccc1 [MG-132] (Cbz-Leu-Leu-Leu-aldehyde)	6.17	5.35	–	7.12	–	–	–
C[C@H](NC(=O)[C@H](Cc1ccc(O)cc1)NC(=O)OC(C)(C)C)C(=O)N[C@@H](Cc1c[nH]c2ccccc12)C(=O)O (Boc-Tyr-Ala-Trp-OH)	< 4.00	–	< 20	< 4.00	–	< 20	6.8
CCOC(=O)[C@@H](Cc1c[nH]c2c(-c3ccc(C[C@H](NC(=O)OC(C)(C)C)C(=O)N[C@H](CC(C)C)C(=O)OC)cc3OCc3ccccc3)cccc12)NC(=O)OCc1ccccc1	< 4.00	–	20	< 4.00	–	< 20	1.4
CC(C)C[C@H](NC(=O)[C@H](Cc1ccc(OCc2ccccc2)cc1)NC(=O)OC(C)(C)C)C(=O)N[C@@H](Cc1c[nH]c2ccccc12)C(=O)Nc1ccccc1 (Boc-Tyr(Bn)-Leu-Trp-NHPh)	< 4.00	–	< 20	< 4.00	–	< 20	1.9
COC(=O)[C@H](Cc1c[nH]c2c(Br)cccc12)NC(=O)[C@H](C)NC(=O)[C@H](Cc1ccc(OC)c(I)c1)NC(=O)OC(C)(C)C	4.13	< 4.00	–	4.23	< 20	–	–
CC(C)C[C@H](NC(=O)[C@H](Cc1ccc(OCc2ccccc2)cc1)NC(=O)OC(C)(C)C)C(=O)N[C@@H](Cc1c[nH]c2ccccc12)C(=O)Nc1ccc(O)cc1	4.02	–	–	< 4.00	–	< 20	1.6
COC(=O)[C@H](Cc1c[nH]c2c(Br)cccc12)NC(=O)[C@H](CC(C)C)NC(=O)[C@H](Cc1ccc(OCc2ccccc2)c(I)c1)NC(=O)OC(C)(C)C	< 4.00	–	< 20	< 4.00	–	< 20	2
COC(=O)[C@H](Cc1c[nH]c2c(Br)cccc12)NC(=O)[C@H](C)NC(=O)[C@H](Cc1ccc(OCc2ccccc2)c(I)c1)NC(=O)OC(C)(C)C	4.02	< 4.00	–	< 4.00	< 20	< 20	–
CC(C)(C)OC(=O)N[C@@H](Cc1ccc(OCc2ccccc2)cc1)C(=O)N[C@@H](CCCN(C(=N)NC(=O)OCc1ccccc1)C(=O)OCc1ccccc1)C(=O)N[C@@H](Cc1c[nH]c2ccccc12)C(=O)NCc1ccccc1	< 4.00	–	< 20	< 4.00	–	< 20	1.9
CC(C)C[C@H](NC(=O)[C@H](Cc1ccc(OCc2ccccc2)cc1)NC(=O)OC(C)(C)C)C(=O)N[C@@H](Cc1c[nH]c2ccccc12)C(=O)NCCCCNC(=O)OC(C)(C)C	4.50	–	–	4.09	–	–	2.3
CC(C)C[C@H](NC(=O)[C@@H](N)Cc1ccc(OCc2ccccc2)cc1)C(=O)N[C@@H](Cc1c[nH]c2ccccc12)C(=O)NCCCCN	4.65	6.48	–	5.43	–	–	–

SMILES	pKi [1]	pKi [2]	inhibition [3] [%]	pKi [4]	inhibition [5] [%]	inhibition [6] [%]	Fold change [7]
CNC(=O)[C@H](Cc1c[nH]c2c(Br)cccc12)NC(=O)[C@H](C)NC(=O)[C@H](Cc1ccc(OCc2ccccc2)c(I)c1)NC(=O)OC(C)(C)C	4.52	< 4.00	–	4.23	< 20	–	–
CC(C)(C)OC(=O)NCCCC[C@H](NC(=O)[C@H](Cc1ccc(OCc2ccccc2)cc1)NC(=O)OC(C)(C)C)C(=O)N[C@@H](Cc1c[nH]c2ccccc12)C(=O)Nc1ccccc1 (Boc-Tyr(Bn)-Lys(Boc)-Trp-NHPh)	< 4.00	–	< 20	< 4.00	–	< 20	1.6
C[C@H](NC(=O)[C@H](Cc1ccc(OCc2ccccc2)cc1)NC(=O)OC(C)(C)C)C(=O)N[C@@H](Cc1c[nH]c2ccccc12)C(=O)NCc1ccccc1 (Boc-Tyr(Bn)-Ala-Trp-NHBn)	4.26	–	–	< 4.00	–	< 20	1.7
COC(=O)[C@@H]1Cc2c[nH]c3c(cccc23)-c2ccc(cc2OC)C[C@H](NC(=O)OC(C)(C)C)C(=O)N[C@@H](C)C(=O)N1	4.43	< 4.00	< 20	< 4.00	< 20	< 20	–
C[C@H](NC(=O)[C@H](Cc1ccc(OCc2ccccc2)cc1)NC(=O)OC(C)(C)C)C(=O)N[C@@H](Cc1c[nH]c2ccccc12)C(=O)O (Boc-Tyr(Bn)-Ala-Trp-OH)	< 4.00	–	< 20	< 4.00	–	< 20	1.5
NCCCC[C@H](NC(=O)[C@@H](N)Cc1ccc(OCc2ccccc2)cc1)C(=O)N[C@@H](Cc1c[nH]c2ccccc12)C(=O)Nc1ccccc1 (H-Tyr(Bn)-Lys-Trp-NHPh)	< 4.00	5.95	< 20	5.65	–	–	–
CNC(=O)[C@@H](Cc1c[nH]c2c(-c3ccc(C[C@H](NC(=O)OC(C)(C)C)C(=O)N[C@H](CC(C)C)C(=O)OC)cc3OCc3ccccc3)cccc12)NC(=O)OCc1ccccc1	< 4.00	4.16	< 20	< 4.00	–	< 20	–
CNC(=O)[C@@H](Cc1c[nH]c2c(-c3ccc(C[C@H](NC(=O)OC(C)(C)C)C(=O)N[C@H](C)C(=O)OC)cc3OCc3ccccc3)cccc12)NC(=O)OCc1ccccc1	< 4.00	4.67	–	< 4.00	–	20	–
CC(C)(C)OC(=O)NCCCC[C@H](NC(=O)[C@H](Cc1ccc(OCc2ccccc2)cc1)NC(=O)OC(C)(C)C)C(=O)N[C@@H](Cc1c[nH]c2ccccc12)C(=O)Nc1ccc(O)cc1	< 4.00	< 4.00	< 20	4.18	–	–	–
NCCCC[C@H](NC(=O)[C@@H](N)Cc1ccc(OCc2ccccc2)cc1)C(=O)N[C@@H](Cc1c[nH]c2ccccc12)C(=O)Nc1ccc(O)cc1	< 4.00	6.01	< 20	6.07	–	–	–
COC(=O)[C@H](Cc1c[nH]c2ccccc12)NC(=O)[C@H](C)NC(=O)[C@H](Cc1ccc(OCc2ccccc2)cc1)NC(=O)OC(C)(C)C (Boc-Tyr(Bn)-Ala-Trp-OMe)	< 4.00	–	–	4.35	–	–	9.8
CC(C)(C)OC(=O)N[C@@H](Cc1ccc(OCc2ccccc2)cc1)C(=O)N[C@@H](CC(N)=O)C(=O)N[C@@H](Cc1c[nH]c2ccccc12)C(=O)Nc1ccc(O)cc1	4.63	< 4.00	–	< 4.00	< 20	–	–
COC(=O)[C@H](Cc1c[nH]c2ccccc12)NC(=O)[C@H](C)NC(=O)[C@H](Cc1ccc(O)cc1)NC(=O)OC(C)(C)C (Boc-Tyr-Ala-Trp-OMe)	5.06	–	–	5.04	–	–	6
CC(C)(C)OC(=O)N[C@@H](Cc1ccc(OCc2ccccc2)cc1)C(=O)NCC(=O)N[C@@H](Cc1c[nH]c2ccccc12)C(=O)NCc1ccccc1 (Boc-Tyr(Bn)-Gly-Trp-NHBn)	4.50	–	–	< 4.00	–	< 20	1.7
COC(=O)[C@@H]1Cc2c[nH]c3c(cccc23)-c2ccc(cc2OC)C[C@H](NC(=O)OC(C)(C)C)C(=O)N[C@@H](CC(C)C)C(=O)N1	< 4.00	–	–	< 4.00	–	< 20	1.8
COC(=O)[C@@H]1Cc2c[nH]c3c(cccc23)-c2ccc(cc2OCc2ccccc2)C[C@H](NC(=O)OC(C)(C)C)C(=O)N[C@@H](CC(C)C)C(=O)N1	< 4.00	–	< 20	< 4.00	–	< 20	1.4
CCOC(=O)[C@H](Cc1c[nH]c2c(Br)cccc12)NC(=O)[C@H](CC(C)C)NC(=O)[C@H](Cc1ccc(OC)c(I)c1)NC(=O)OC(C)(C)C	< 4.00	< 4.00	–	< 4.00	< 20	< 20	–
